Laboratory results taken from ChEMBL document CHEMBL4138161, “Discovery of simplified sampangine derivatives as novel fungal biofilm inhibitors” (Eur J Med Chem, 2018).
≈ marks a conversion by molar mass, not a printed value. Calls of active or inactive are those of the source. No cut-off for these calls is given here.

Experiments:
Candida albicans [1] = test: Antifungal activity against Candida albicans SC5314 after 24 hrs by spectrophotometric analysis; format: functional; conditions: SC5314, 24 h
Summary of the method: (§1)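 Broth microdilution in RPMI 1640, inoculum 5×10^3 CFU/mL, compounds from 6.4 mg/mL DMSO stocks, 35 ℃ for 24 h. Growth read as OD600; MIC80 taken as lowest concentration giving 80% growth inhibition. Triplicate.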

Candida parapsilosis = test: Antifungal activity against Candida parapsilosis 22019 after 24 hrs by spectrophotometric analysis; format: functional; conditions: Lodderomyces parapsilosis, 22019, 24 h; summary of the method: as §1
Nakaseomyces glabratus = test: Antifungal activity against Candida glabrata 537 after 24 hrs by spectrophotometric analysis; format: functional; conditions: Nakaseomyces glabratus, 537, 24 h; summary of the method: as §1
Cryptococcus neoformans = test: Antifungal activity against Cryptococcus neoformans 32609 after 24 hrs by spectrophotometric analysis; format: functional; conditions: Cryptococcus neoformans, 32609, 24 h; summary of the method: as §1
Aspergillus fumigatus = test: Antifungal activity against Aspergillus fumigatus 07544 after 24 hrs by spectrophotometric analysis; format: functional; conditions: Aspergillus fumigatus, 07544, 24 h; summary of the method: as §1
Trichophyton rubrum = test: Antifungal activity against Trichophyton rubrum Cmccftla after 24 hrs by spectrophotometric analysis; format: functional; summary of the method: as §1
Nannizzia gypsea = test: Antifungal activity against Microsporum gypseum Cmccfmza after 24 hrs by spectrophotometric analysis; format: functional; summary of the method: as §1
Candida albicans [2] = test: Antifungal activity against fluconazole-resistant Candida albicans clinical isolate 032 after 24 hrs by spectrophotometric analysis; format: functional; conditions: isolate 032, 24 h
Summary of the method: (§2)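 Broth microdilution (MIC80) against fluconazole-resistant clinical C. albicans isolates from a Shanghai hospital. Strains were grown in YPD at 30 ℃. Compounds came from 6.4 mg/mL DMSO stocks and were tested over a concentration series on 5×10^3 CFU/mL inoculum in RPMI 1640 at 35 ℃ for 24 h. OD600 was read; MIC80 is the lowest concentration giving 80% growth inhibition. Done in triplicate.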

Candida albicans [3] = test: Antifungal activity against fluconazole-resistant Candida albicans clinical isolate 1010 after 24 hrs by spectrophotometric analysis; format: functional; conditions: isolate 1010, 24 h; summary of the method: as §2
Candida albicans [4] = test: Antifungal activity against fluconazole-resistant Candida albicans isolate J38 clinical isolate after 24 hrs by spectrophotometric analysis; format: functional; conditions: isolate J38, 24 h; summary of the method: as §2
Candida albicans [5] = test: Antifungal activity against fluconazole-resistant Candida albicans isolate Chang7 clinical isolate after 24 hrs by spectrophotometric analysis; format: functional; conditions: isolate Chang7, 24 h; summary of the method: as §2
Candida albicans [6] = test: Antifungal activity against fluconazole-resistant Candida albicans clinical isolate 103 after 24 hrs by spectrophotometric analysis; format: functional; conditions: isolate 103, 24 h; summary of the method: as §2
Candida albicans [7] = test: Antifungal activity against Candida albicans infected in Sprague-Dawley rat vaginal infection model assessed as reduction in vaginal fungal burden at 1 mg/kg, administered intravaginally on day 1 to day 3 post fungal inoculation measured on day 4; format: functional, organism-based
Summary of the method: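 Ovariectomized rats inoculated intravaginally with 0.1 mL of 1×10^7 CFU/mL C. albicans on days 10, 11 and 12 after surgery. Compound in saline with 1% DMSO (2, 4, 8 mg/mL) given intravaginally on days 1–3 post-inoculation. On day 4, 100 µL vaginal fluid plated on chloramphenicol SDA agar for CFU counts.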

Candida albicans [8] = test: Antibiofilm activity against Candida albicans assessed inhibition of biofilm formation at 1024 ug/ml; format: functional
Candida albicans [9] = test: Antifungal activity against Candida albicans SC5314 after 48 hrs by spectrophotometric analysis; format: functional; conditions: SC5314, 48 h
Candida albicans [10] = test: Antibiofilm activity against Candida albicans SC5314 assessed inhibition of yeast-to-hypha morphological transition at 0.5 ug/ml after 3 hrs; format: functional, organism-based
Summary of the method: (§3)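 Yeast-to-hypha transition in YPD with 10% (v/v) FBS across compound concentrations; cell morphology photographed after 3 h at 37°C.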

Candida albicans [11] = test: Antibiofilm activity against Candida albicans SC5314 assessed inhibition of yeast-to-hypha morphological transition at 0.2 to 2 ug/ml after 3 hrs; format: functional, organism-based; summary of the method: as §3

Row | SMILES | MIC80 (Candida albicans [1]) [µg/mL] | MIC80 (Candida parapsilosis) [µg/mL] | MIC80 (Nakaseomyces glabratus) [µg/mL] | MIC80 (Cryptococcus neoformans) [µg/mL] | MIC80 (Aspergillus fumigatus) [µg/mL] | MIC80 (Trichophyton rubrum) [µg/mL] | MIC80 (Nannizzia gypsea) [µg/mL] | MIC80 (Candida albicans [2]) [µg/mL] | MIC80 (Candida albicans [3]) [µg/mL] | MIC80 (Candida albicans [4]) [µg/mL] | MIC80 (Candida albicans [5]) [µg/mL] | MIC80 (Candida albicans [6]) [µg/mL] | Activity (Candida albicans [7]) | inhibition at 1024 µg/mL (Candida albicans [8]) [%] | MIC80 (Candida albicans [9]) [µg/mL] | Activity (Candida albicans [10]) | inhibition (Candida albicans [11])
1 | OC(Cn1cncn1)(Cn1cncn1)c1ccc(F)cc1F [FLUCONAZOLE] | 0.25 (≈ 0.816 µM) | 2 (≈ 6.53 µM) | 2 (≈ 6.53 µM) | 1 (≈ 3.27 µM) | > 64 | 4 (≈ 13.1 µM) | 32 (≈ 104 µM) | > 64 | > 64 | > 64 | 2 (≈ 6.53 µM) | > 64 | Active | 60 |  |  | 
2 | Cc1cnc2c(c1C)C(=O)c1sc([N+](=O)[O-])cc1C2=O | 0.25 (≈ 0.867 µM) | 0.5 (≈ 1.73 µM) | 1 (≈ 3.47 µM) | 0.5 (≈ 1.73 µM) | 1 (≈ 3.47 µM) | 0.5 (≈ 1.73 µM) | 1 (≈ 3.47 µM) |  |  |  |  |  |  |  | 4 (≈ 13.9 µM) | Active | inactive
